The EternaBench riboswitch data

Test system: MS2 coat protein
Assay: apparent Kd, MS2 coat protein; higher = weaker binding; RNA-MaP array; FMN 200 µM where present
Summary of the method: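 Designs on Illumina sequencing-chip clusters, transcribed by stalled E. coli RNA polymerase, were exposed to SNAP-549-labelled MS2 coat protein in doubling steps from 0.7 or 1.5 nM up to 3 µM, without and then with constant ligand. The buffer held 100 mM Tris-HCl pH 7.5, 80 mM KCl, 4 mM MgCl2, BSA, DTT, yeast tRNA and Tween-20. Apparent Kd values are medians of filtered per-cluster binding-curve fits to green signal normalised to red-channel RNA signal and control-cluster median Fmax.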

[1] = designed as: OFF switch for flavin mononucleotide, no ligand
[2] = ligand present: flavin mononucleotide, designed as: OFF switch for flavin mononucleotide
[3] = designed as: ON switch for flavin mononucleotide, no ligand
[4] = ligand present: flavin mononucleotide, designed as: ON switch for flavin mononucleotide

Sequence	apparent Kd [1] [nM]	apparent Kd [2] [nM]	apparent Kd [3] [nM]	apparent Kd [4] [nM]
AAAUAAAGUACCUAGAUAUCCUCACAUGAGGAUCACCCAUGUCAGGAUAUUUGUCCUAAAAGGACAGAGAAGGGACAAGGUAUA	5.52	9.72	–	–
GUGAAGAUAGCAGGAUAUCUAUUUCCUACAUGAGGAUCACCCAUGUAGGUGAUUAGCCGAGUAAAGGAGAAGGGCUAUCUUUAC	–	–	6.62	5.81
GCGUGGUGUCUAGGAUAUGCCGUGCAACGAGGAGCAGAAGGAGACAUGAGGAUCACCCAUGUAAGCUUAGCCGCUCACAGAGGG	26.8	73.7	–	–
AGAUGACAAUGUCAUCUUCGACGGACAUGAGGAUCACCCAUGUAGGAUAUGCUACUCAAAGAGUAGCAGAAGGACAUGUGUCUU	22.2	74.8	–	–
GUGUAGAUAGGAUAUGCUGGAAUCUAGCGAAGCUAGGUUCUACAUGAGGAUCACCCAUGUAGAAGGGUCUACAC	33.4	22.6	–	–
CCCGGCGUGACGCUACACCGAGAGCAGGAUAUUCCGCCGUGAUCUACAUGAGGAUCACCCAUGUGGAAGAAGGGCUACACAAAA	8.94	37.5	–	–
AAGUCGUGAGGAUAUACAUGGAUAUACAUUUAUGUAGACCUACAUGAGGAUCACCCAUGUAGAAGGCACGAAUA	45.4	115	–	–
GGAAGACAAAGUCUUCCUAUUCGAACAUGAGGAUCACCCAUGUAGGAUAUGCUACUCAAAGAGUAGCAGAAGGACAUGUGCUUU	34.8	160	–	–
AGAUAACACCAGAAGGACAUGAGGAUCACCCAUGUAGGAUAUGGGCAUCACUCGAGAAAGAAAAGACCAUAUGGACACAUGGUC	–	–	160	13.2
AAAAAACAUGAGGAUCACCCAUGUAAAAAAAUGGGAGGAUAUACAAAAACGAAAGUCAAAGUAGAAGGCCUGAAAA	–	–	119	25.6
GGAUAGGACAGAGGAUAUACGUGCUAGAGAUACUAGCAAAAUUUCCUCACAUGAGGAUCACCCAUGUAGAAGGCUGUCCUAUAG	16.7	432	–	–
GACAUGGGCUAGAAGGCCUAUCUAUUUAAGUACGAUUUAGAACAGCAUAGGAGGAUAUGGCUAACAUGAGGAUCACCCAUGUUC	–	–	170	39.2
GCACUGGAUGUAGGAUAUCAGGACGAUAAGUCCUGAGAAGGACAUGAGGAUCACCCAUGUCUCAAGAAACCAGUGCAUAAUAUA	13	15.9	–	–
AAGACACAUCUAGGAUAUGGUGAUGCUCAGAACACAUGAGGAUCACCCAUGUAGCUUGUGUAUAAUCAGAAGGAGAACCGUGUA	–	–	36.4	259
GUGUACAGAGGAUAUACAUAAGCUAGGAAACUAGCAUCCUCACAUGAGGAUCACCCAUGUAGAAGGCUGUACAC	305	19.6	–	–
GCCAGAGCAGGAUAUUCAAUAUUCCACAUGAGGAUCACCCAUGUCCUGCGAAAGCAGGAGGGAGAAGGGCUCUGGC	69.5	25.5	–	–
CAGGAUAGAGGAUAUACAUAGAUACAGAUUCGUGUGAUCCUACAUGAGGAUCACCCAUGUAGAAGGCUAUCCUG	213	15.9	–	–
GUGUAGAUAGGAUAUGCGUGAGUCUAGCGAAGCUAGGCUCUACAUGAGGAUCACCCAUGUAGAAGGGUCUACAC	21	18.1	–	–
UUUGGGUCAGGAUAUUGUUAGUUUAGUUGUUUGUAUUAGUUCGAGAAGGGACAUGAGGAUCACCCAUGUGGUAA	94.9	69.9	–	–
GGUCGUAAGGAGAAGGGCUACUGGUUGAAACCUGCGGCCUCUGGAACAUGAGGAUCACCCAUGUAGCAGGAUAUCCUUGCGUGA	188	45.3	–	–
AUACAAAGCACAGGAUAUGGGAGUGAGAAUCAUGCUGCGAAUUGAUUCGGACCAGAAGGGUGCACAUGAGGAUCACCCAUGUAC	–	–	185	77.6
UUAUAUAGUGUGAGGAUAUGCUGGUCCUUGGAUCAGCAGAAGGCACAUGAGGAUCACCCAUGUAGUUAAUUAUA	32	122	–	–
UAUAUAUAGGCAGGAUAUACAUGUAUAUAUAAUAUAUUAUAUAAUAUAACAUGAGGAUCACCCAUGUAGAAGGGCCAUAAUAUA	58.4	83.7	–	–
AAUCCACAUGAGGAUCACCCAUGUCAGGAUAUCGCGCGCGCGUUUUCGGUCUUGCGCGCGAGAAGGGACGGCUG	26.2	46	–	–

Sequence	apparent Kd [1] [nM]	apparent Kd [2] [nM]	apparent Kd [3] [nM]	apparent Kd [4] [nM]
GCACAUGGCAUAGGAUAUAGAACGAUAGUUGAAAUAGAUUGUUGGAAUUUACUAGAAGGAUGAGACAUGAGGAUCACCCAUGUA	–	–	34.9	28.6
AACUCACAUGAGGAUCACCCAUGUGAGGAUAUAUUAUUAUGGCUGUUAUGCUGUAGUGGUAGAAGGCGCGUGAU	33.2	28.7	–	–
AAAAAGCGAGGAUAUACAUAGCUAAGACGUGUGAGCGAAAAACAUGAGGAUCACCCAUGUAGAAGGCGCAAAAA	18	17.9	–	–
UUCAUCAAUGAAGGAUAUCUAUGUCCAACAUGAGGAUCACCCAUGUUGAGGAUUACCUAUGUGUAGGAGAAGGUCAAUAUAACU	–	–	6.53	5.93
CCAUGGAAUGUAGGAUAUGACUGACAAAGUCAGUUAGAAGGACAUGAGGAUCACCCAUGUAGGAAACAACCACAUAAACCAUGG	7.62	6.97	–	–
UGGUUCUAGGGAGGAUAUGGGAAGAUACAUGAGGAUCACCCAUGUUUAAGAAUGCCGAGAGGCAACUAGAAGGCCCUAGUACCU	–	–	406	20.3
AAAAAGUCAGGAUAUGCUUAUAAUAAGAAAAUUAGAGAUAUGCAGAAGGGACAUGAGGAUCACCCAUGUAAAAA	35.3	37.8	–	–
AAAUCGUCAGGAUAUGCAUGUAAUUGUUACAUUUCUCCGUUGCAGAAGGGACAUGAGGAUCACCCAUGUAAGUC	31.2	29.2	–	–
GGGCAAUUAGGAUAUACAUGAGGAUCACCCAUGUGGAAGCCCGGACAGGUAAUCCACUGUAGAAGGGAUUGCCA	12	13.3	–	–
AUACAUCUUCGAGGAUAUCGGUGAUAAAUUUUACGAGAAGGCGAUGAAAGAUAUAAUCUUAUAUACAUGAGGAUCACCCAUGUU	–	–	26	24.1
UUUUUUCCUCAUGUACAUGAGGAACAUGAGGAUCACCCAUGUAGAAGGAUUUCCCUUAAAUUAAGAUAGGAUAUACAUAUUUUU	88.2	61.6	–	–
AUCAUGUAAGGAUAUCUUACAUGUGACUUCGGUCACAGUUAAGAGAAGGUACAUGAGGAUCACCCAUGUAUAAC	28	45.3	–	–
GCACGGUAUGUAGGAUAUGCAUAGCAUUGCUAUGCAGAAGGACAUGAGGAUCACCCAUGUAUGUAUUCCAUACUAAUCCCGUGG	5.38	5.72	–	–
AAAAAACAUGAGGAUCACCCAUGUGAGGAUAUGGAAAAAAAAAAAAAAAAAAAAAAAACCAGAAGGCACAAAAA	92.6	60	–	–
UUGAGUUAGCAGGAUAUGGGCAGCAGGAUGCUUCCAGAAGGGCUGACAUGAGGAUCACCCAUGUUCCCAUGCUU	47.7	63.6	–	–
UAUGUGUCAGGAUAUUAAUUAUUGGAGAAUGUGACGAUGAUUAAGAAGGGACAUGAGGAUCACCCAUGUUCAUC	20.4	33.6	–	–
UUUGCAUUCCGAGGAUAUUCAUAUAAUGACUACACAUGAGGAUCACCCAUGUGGCGAUAGCCUAGGGAGAAGGCGGUUUGCUUU	–	–	20.3	17.8
UGUCGGAGCAGAGGAUAUUACAUGAGGAUCACCCAUGUAUGAACCAAUAGCUGGAAAGAGCAAUGUAAGAAGGCUGCUCCGACA	19.7	181	–	–
ACAUGAGGAUCACCCAUGUAUUUGUAGGAUAUACACAAUUCUUUAUUACUCUAAUUAAUAUGUUUGUAGAAGGACACUGCAUGA	9.71	9.52	–	–
GUAGCAUACCGAGGAUAUUCAGGGCGUGGAUAUACAUGAGGAUCACCCAUGUGGCGGAAGCCUAGGGAGAAGGCGGGCUGCUUC	–	–	24.6	19.9
UAGUAUAAGGGCAUUAAACAUGAGGAUCACCCAUGUACGUUAGAGGAUAUGCAUUUCAGUUGAGAGUAGAAGGUUAGAGAAGGG	45.1	47.4	–	–
CUGGUGUCAGGAUAUGCAUAGCAGUGACCGAAACCCGGUCAGCAGAAGGGACAUGAGGAUCACCCAUGUUAAUA	23	64.1	–	–
AGUACUCAAAGAGUACGCGUAAGCACAUGAGGAUCACCCAUGUAGGAUAUGCUACUCAAAGAGUAGUAGAAGGACAUAUUCCUC	5.85	7.46	–	–
GCUAGGCAUGUCAGGAUAUGCUGAACCUUGGUUCAGCAGAAGGGACAUGAGGAUCACCCAUGUGCCAACCUAGC	57.4	613	–	–
